Laboratory results published in publication PMC3752840 (Journal of the American Chemical Society, 2013).
“And” between values parts separate entries of the source, which are not always exact repeats. Identical values can stand only once. Square brackets hold non-standard residues; d marks the D form. Peptide text beside a SMILES is read from it. * marks the point of attachment. Heptanoyl = CCCCCCC(=O)*; Octanoyl = CCCCCCCC(=O)*

How the values were obtained:
[1] = molecular target: human 20S proteasome, chymotrypsin-like activity (Homo sapiens, UniProt P28074); test: Proteasome inhibition assay, chymotrypsin-like activity; type: biochemical
Outline: (§1)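 Human 20S proteasome (1 nM) in 10 mM Tris-HCl, 0.035% SDS, pH 7.4, preincubated with test compound for 15 min at RT. Fluorogenic substrate then added at 5 µM: Suc-LLVY-AMC for chymotrypsin-like activity, Z-LLE-AMC for caspase-like activity. Fluorescence read at 380/460 nm; IC50 calculated from initial rates.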

[2] = test system: U-937 histiocytic lymphoma cell line; type: cell-based, human; settings: 72 h
[3] = molecular target: human 20S proteasome (Homo sapiens, UniProt P28072+P28074); test: Proteasome inhibition assay; type: biochemical; settings: two proteasome activities, which is which not stated
[4] = molecular target: T1, human calpain-I (Homo sapiens, UniProt P07384); test: Calpain IC50, Suc-LLVY-AMC fluorescence assay; type: biochemical
T1 sequence (P07384 1-714): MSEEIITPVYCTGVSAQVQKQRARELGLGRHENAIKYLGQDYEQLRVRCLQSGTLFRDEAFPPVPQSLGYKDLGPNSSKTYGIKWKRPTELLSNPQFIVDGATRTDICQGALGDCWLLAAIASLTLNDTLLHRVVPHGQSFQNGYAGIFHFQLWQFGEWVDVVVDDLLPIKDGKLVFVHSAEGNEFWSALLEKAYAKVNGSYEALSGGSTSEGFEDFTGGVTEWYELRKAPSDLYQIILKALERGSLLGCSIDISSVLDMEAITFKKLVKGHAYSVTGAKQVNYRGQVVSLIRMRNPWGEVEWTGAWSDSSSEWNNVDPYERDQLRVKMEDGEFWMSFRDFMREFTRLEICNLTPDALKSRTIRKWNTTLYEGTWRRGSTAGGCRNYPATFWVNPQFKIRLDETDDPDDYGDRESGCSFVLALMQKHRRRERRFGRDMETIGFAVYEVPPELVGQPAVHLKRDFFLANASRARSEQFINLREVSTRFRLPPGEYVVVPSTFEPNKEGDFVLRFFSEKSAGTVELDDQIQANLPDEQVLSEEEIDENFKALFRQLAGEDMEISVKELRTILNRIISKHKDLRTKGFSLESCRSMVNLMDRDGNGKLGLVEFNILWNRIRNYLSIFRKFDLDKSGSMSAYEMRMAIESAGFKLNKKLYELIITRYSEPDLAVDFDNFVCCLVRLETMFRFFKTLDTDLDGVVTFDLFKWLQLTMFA
T1 sequence (P04632 1-268 partner): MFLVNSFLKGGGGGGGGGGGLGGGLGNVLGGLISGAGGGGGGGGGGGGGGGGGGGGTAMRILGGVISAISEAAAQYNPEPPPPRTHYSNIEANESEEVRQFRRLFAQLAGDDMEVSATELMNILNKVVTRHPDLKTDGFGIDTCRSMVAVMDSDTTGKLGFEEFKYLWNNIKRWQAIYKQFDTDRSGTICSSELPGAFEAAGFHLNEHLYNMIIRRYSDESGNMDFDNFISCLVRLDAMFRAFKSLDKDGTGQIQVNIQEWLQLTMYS

[5] = test system: FR4 multiple myeloma cell line; type: cell-based, human; settings: 72 h
[6] = test system: MM.M1S multiple myeloma cell line; type: cell-based, human; settings: 72 h, CellTiter-Glo; compound 3 no inhibition up to 80 µM
[7] = molecular target: T2, papain (Carica papaya, UniProt P00784); test: biochemical
T2 sequence (P00784 134-345): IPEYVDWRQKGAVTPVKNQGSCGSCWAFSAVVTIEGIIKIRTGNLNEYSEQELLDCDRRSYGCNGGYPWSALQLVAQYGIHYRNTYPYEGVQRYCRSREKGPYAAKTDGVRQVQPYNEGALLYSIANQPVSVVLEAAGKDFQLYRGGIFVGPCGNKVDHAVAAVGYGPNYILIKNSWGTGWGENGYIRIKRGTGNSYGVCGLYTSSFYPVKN

[8] = molecular target: human 20S proteasome, caspase-like activity (Homo sapiens, UniProt P28072); test: Proteasome inhibition assay, caspase-like activity; type: biochemical
Outline: as §1

[9] = CellTiter-Glo, compound 3 no inhibition up to 80 µM

| Structure (SMILES) | IC50 [1] [µM] | IC50 cell line U-937 [2, 9] | fold higher potency against the proteasome than 1 and 2 [3] | IC50 [4] [µM] | IC50 cell line FR4 [5, 9] | IC50 cell line MM.M1S [6] | IC50 [7] [µM] | IC50 [8] [µM] | IC50 [5] [µM] | IC50 [2] [µM] |
| --- | --- | --- | --- | --- | --- | --- | --- | --- | --- | --- |
| CC[C@H](C)[C@H](N)C(=O)N[C@@H](CCC(N)=O)C(=O)N[C@H](C(=O)N[C@H](CCC(N)=O)C(=O)N[C@H](C(=O)N[C@H](C=O)Cc1ccccc1)C(C)C)[C@@H](C)CC [Compound 3] (H-IQI[dQ]VF-aldehyde) | 0.43 ± 0.08 | No inhibition | 6 fold and 10 fold | 1.8 ± 0.3 | No inhibition | No inhibition | 0.07 ± 0.01 | 0.33 ± 0.07 | – | – |
| CCCCCCC(=O)N[C@H](C(=O)N[C@@H](CCC(N)=O)C(=O)N[C@H](C(=O)N[C@H](CCC(N)=O)C(=O)N[C@H](C(=O)N[C@H](C=O)Cc1ccccc1)[C@@H](C)CC)[C@@H](C)CC)[C@@H](C)CC [Compound 2] (Heptanoyl-IQI[dQ]IF-aldehyde; N-terminus assumed) | 3.3 ± 0.3 | – | – | 2.7 ± 0.4 | – | – | 0.35 ± 0.03 | 2.3 ± 0.7 | 30 ± 10 | – |
| CCCCCCCC(=O)N[C@H](C(=O)N[C@@H](CCC(N)=O)C(=O)N[C@H](C(=O)N[C@H](CCC(N)=O)C(=O)N[C@H](C(=O)N[C@H](C=O)Cc1ccccc1)C(C)C)[C@@H](C)CC)[C@@H](C)CC [Compound 1] (Octanoyl-IQI[dQ]VF-aldehyde; N-terminus assumed) | 4.9 ± 0.3 | – | – | 2.9 ± 0.3 | – | – | 0.16 ± 0.04 | 2.3 ± 0.2 | – | 13 ± 1 |
